How the values were obtained:
[1] = tested on: HepG2; assay: Growth inhibition of human HepG2 cells after 48 hrs by crystal violet assay; format: functional, cell-based; conditions: HepG2, 48 h
How it was run: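 HEP G2 liver cancer cells grown in DMEM with 10% heat-inactivated FBS, penicillin and streptomycin at 37 °C, 5% CO2. Seeded at 5000 cells/well, grown 24 h, then exposed to inhibitors for 48 h. Fixed and stained with 1% crystal violet in 70% ethanol for 30 min, water-washed, solubilized in 1% SDS, read at 550 nm. Cell-free blank subtracted; untreated growth set to 100%. Each concentration tested 8-fold.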

[2] = Octanol-water partition coefficient, log P by HPLC analysis; format: physicochemical
How it was run: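 log P determined from the analyte's peak area in each of the two layers.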

[3] = target: Histone acetyltransferase KAT2B (Homo sapiens, UniProt Q92831); assay: Inhibition of human recombinant histone acetyltransferase PCAF assessed as CoA-SH activity preincubated for 15 mins by CPM fluorescent assay
Histone acetyltransferase KAT2B, sequence (Q92831 whole entry): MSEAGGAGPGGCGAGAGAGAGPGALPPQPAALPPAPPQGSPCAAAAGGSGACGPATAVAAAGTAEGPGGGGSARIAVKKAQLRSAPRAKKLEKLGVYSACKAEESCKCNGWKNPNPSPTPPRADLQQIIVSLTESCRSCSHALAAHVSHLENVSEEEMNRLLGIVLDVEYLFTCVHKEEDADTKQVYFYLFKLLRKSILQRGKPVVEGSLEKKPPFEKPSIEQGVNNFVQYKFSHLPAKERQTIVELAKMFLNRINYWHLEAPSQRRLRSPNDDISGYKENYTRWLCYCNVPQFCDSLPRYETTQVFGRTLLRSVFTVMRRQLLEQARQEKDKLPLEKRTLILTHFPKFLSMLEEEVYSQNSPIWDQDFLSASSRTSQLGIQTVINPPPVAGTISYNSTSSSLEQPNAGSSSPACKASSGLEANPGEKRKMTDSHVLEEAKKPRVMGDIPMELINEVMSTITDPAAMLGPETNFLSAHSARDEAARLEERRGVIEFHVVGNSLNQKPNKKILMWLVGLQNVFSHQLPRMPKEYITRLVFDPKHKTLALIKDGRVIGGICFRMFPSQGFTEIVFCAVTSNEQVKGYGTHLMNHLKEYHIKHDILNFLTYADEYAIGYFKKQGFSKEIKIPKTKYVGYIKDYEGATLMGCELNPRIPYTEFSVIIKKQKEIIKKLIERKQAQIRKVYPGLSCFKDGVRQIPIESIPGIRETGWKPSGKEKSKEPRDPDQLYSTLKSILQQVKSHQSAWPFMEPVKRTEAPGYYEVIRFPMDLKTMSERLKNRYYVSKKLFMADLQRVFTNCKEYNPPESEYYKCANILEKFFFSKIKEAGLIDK

Row | Structure (SMILES) | IC50 [1] | logP [2] | IC50 [3]
1 | COC(=O)CCn1sc(Cl)cc1=O | 24 µM | 0.69 | –
2 | CCn1sc(Cl)cc1=O | 12 µM | – | –
3 | COC(=O)CCn1c(=O)cc(Cl)[s+]1[O-] (stereo unspecified) | > 100 µM | 0.08 | –
4 | CCn1sc(Cl)c(C)c1=O | 9.1 µM | – | > 10 µM
5 | CCn1sc(Cl)c(Cl)c1=O | 12 µM | – | 2.4 µM
6 | CCCCCCCCCCCCSc1cc(=O)n(C(C)(C)C)[s+]1[O-] (stereo unspecified) | > 50 µM | – | > 10 µM
7 | COC(=O)CCn1c(=O)c(C)c(Cl)[s+]1[O-] (stereo unspecified) | > 100 µM | – | > 10 µM
8 | COC(=O)CCn1sc(Cl)c(C)c1=O | 8.6 µM | – | > 10 µM
9 | CCn1c(=O)cc(Cl)[s+]1[O-] (stereo unspecified) | > 100 µM | – | > 10 µM
10 | COC(=O)CCn1sc(Cl)c(Cl)c1=O | 16 µM | – | 2.6 µM
11 | COC(=O)CCn1c(=O)c(Cl)c(Cl)[s+]1[O-] (stereo unspecified) | > 100 µM | – | > 10 µM
12 | CC(C)(C)n1c(=O)cc(Cl)[s+]1[O-] (stereo unspecified) | 27 µM | – | > 10 µM
13 | CCCCCCCCCCCCSc1cc(=O)n(CCC(=O)OC)[s+]1[O-] (stereo unspecified) | > 100 µM | – | > 10 µM
14 | CCn1c(=O)c(Cl)c(Cl)[s+]1[O-] (stereo unspecified) | > 100 µM | – | > 10 µM
15 | CCn1c(=O)c(C)c(Cl)[s+]1[O-] (stereo unspecified) | > 100 µM | – | > 10 µM
16 | CCCCCCCCCCCCSc1c(Cl)c(=O)n(CCC(=O)OC)[s+]1[O-] (stereo unspecified) | > 100 µM | – | > 10 µM

Reference: ChEMBL document CHEMBL1155178, “Reactivity of isothiazolones and isothiazolone-1-oxides in the inhibition of the PCAF histone acetyltransferase” (Eur J Med Chem, 2009)
